In ChEMBL document CHEMBL4732187, “Tetrahydroindazole inhibitors of CDK2/cyclin complexes” (Eur J Med Chem, 2021):
Activity calls are given as the source filed them. The calls are words filed in the database; no cut-off is given here.

What was measured:
CDK2/Cyclin A2 = CDK2/Cyclin A2 (Homo sapiens, UniProt P24941); test: Inhibition of human N-terminal GST-tagged CDK2 (1 to 298 residues)/Cyclin A (174 to 432 residues) expressed in Escherichia coli Turner (DE3) cells assessed as reduction in ADP formation using PKTPKKAKKL as substrate by resorufin dye based fluorescence assay
CDK2/Cyclin A1 = CDK2/Cyclin A1 (Homo sapiens, UniProt P24941); test: Inhibition of CDK2/Cyclin A1 (unknown origin) using histone H1 as substrate preincubated for 20 mins followed by 33P-ATP addition and measured after 2 hrs by filter binding method; assay type: protein-complex assay
[1] = biological target: Cyclin-dependent kinase 2/cyclin E1 (Homo sapiens, UniProt P24941); test: Inhibition of CDK2/Cyclin E (unknown origin) using histone H1 as substrate preincubated for 20 mins followed by 33P-ATP addition and measured after 2 hrs by filter binding method; assay type: protein-complex assay
CDK2/Cyclin O = CDK2/Cyclin O (Homo sapiens, UniProt P22674+P24941); test: Inhibition of CDK2/Cyclin-O (unknown origin) using histone H1 as substrate preincubated for 20 mins followed by 33P-ATP addition and measured after 2 hrs by filter binding method; assay type: protein-complex assay
MCF7 = test: Antiproliferative activity against human MCF7 cells assessed as reduction in cell viability up to 200 uM after 72 hrs by alamarBlue assay; assay type: functional, cell-based; conditions: dose microM <=200, time 72.0 hrs
How it was run: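 MCF-7 cells seeded at 5000 per well and incubated overnight at 37 °C, 5% CO₂, then exposed to 8 concentrations from 0.00256 μM to 200 μM for 72 h. alamarBlue was then added and incubated 90 min at 37 °C. Proliferating cells were read by fluorescence (ex 530 nm, em 590 nm). Staurosporine served as positive control.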

[2] = biological target: Heat shock protein HSP90 (Homo sapiens) (UniProt P07900+P08238); test: Inhibition of HSP90 (unknown origin); assay type: protein assay
[3] = Apparent permeability across apical to basolateral side in MDCK cells at 1 uM after 2 hrs by LC-MS/MS analysis; assay type: ADME, cell-based, Canis lupus familiaris; conditions: dog
How it was run: (§1)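 MDCK monolayers were washed twice with pre-warmed HBSS (10 mM HEPES, pH 7.4) and equilibrated for 30 min at 37 °C. Compound at 1 μM in HBSS (0.5% DMSO final) was added to the apical or the basolateral donor side. After 2 h at 37 °C, donor and receiver samples were quenched in cold methanol with internal standards and analysed by LC-MS/MS. Runs were in duplicate; 100 μM Lucifer Yellow checked monolayer integrity.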

[4] = Apparent permeability across basolateral to apical side in MDCK cells at 1 uM after 2 hrs by LC-MS/MS analysis; assay type: ADME, cell-based, Canis lupus familiaris; conditions: dog; how it was run: as §1
[5] = Efflux ratio of apparent permeability across basolateral to apical side over apical to basolateral side in MDCK cells at 1 uM after 2 hrs by LC-MS/MS analysis; assay type: ADME, cell-based, Canis lupus familiaris; conditions: dog
How it was run: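 MDCK monolayers washed twice with pre-warmed HBSS (10 mM HEPES, pH 7.4) and equilibrated 30 min at 37 °C. 1 μM working solution (0.5% DMSO final) added to apical or basolateral donor side, 37 °C for 2 h, run in duplicate. Donor and receiver samples quenched in cold methanol with internal standards and quantified by LC-MS/MS. Monolayer integrity checked by Lucifer Yellow (100 μM) leakage.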

[6] = Permeability across apical to basolateral side in MDCK cells assessed as drug recovery at 1 uM after 2 hrs by LC-MS/MS analysis; assay type: ADME, cell-based, Canis lupus familiaris; conditions: dog; how it was run: as §1
[7] = Permeability across basolateral to apical side in MDCK cells at 1 uM after 2 hrs by LC-MS/MS analysis; assay type: ADME, cell-based, Canis lupus familiaris; conditions: dog; how it was run: as §1
[8] = biological target: CDK1/Cyclin A (Homo sapiens) (UniProt P06493+P20248); test: Inhibition of CDK1/CyclinA (unknown origin) at 1 uM using histone H1 as substrate preincubated for 20 mins followed by 33P-ATP addition and measured after 2 hrs by filter binding method; assay type: protein-complex assay
Sequence of CDK1/Cyclin A (Homo sapiens) (P06493 whole entry, looked up): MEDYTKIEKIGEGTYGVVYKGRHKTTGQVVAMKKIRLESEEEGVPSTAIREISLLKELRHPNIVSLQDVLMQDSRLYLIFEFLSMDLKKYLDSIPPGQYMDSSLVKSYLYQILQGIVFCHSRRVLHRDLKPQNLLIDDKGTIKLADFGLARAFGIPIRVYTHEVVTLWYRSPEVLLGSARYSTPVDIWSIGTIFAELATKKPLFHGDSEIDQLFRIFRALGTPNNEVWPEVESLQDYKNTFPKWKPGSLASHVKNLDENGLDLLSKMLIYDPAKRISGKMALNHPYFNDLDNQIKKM
Sequence of CDK1/Cyclin A (Homo sapiens) (P20248 whole entry, looked up): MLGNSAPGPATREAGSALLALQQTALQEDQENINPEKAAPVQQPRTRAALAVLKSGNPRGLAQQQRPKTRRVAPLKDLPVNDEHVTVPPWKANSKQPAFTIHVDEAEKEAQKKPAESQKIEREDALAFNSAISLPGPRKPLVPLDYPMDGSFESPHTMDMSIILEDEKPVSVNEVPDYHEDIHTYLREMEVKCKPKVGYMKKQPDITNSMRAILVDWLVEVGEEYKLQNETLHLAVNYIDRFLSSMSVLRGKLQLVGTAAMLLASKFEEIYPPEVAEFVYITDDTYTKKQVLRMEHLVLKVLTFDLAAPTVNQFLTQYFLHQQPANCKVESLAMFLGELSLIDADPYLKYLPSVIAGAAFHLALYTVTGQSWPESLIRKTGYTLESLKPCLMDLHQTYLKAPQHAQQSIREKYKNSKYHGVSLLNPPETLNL
How it was run: (§2)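 Radiometric filter-binding kinase assay at 10 μM ATP in pH 7.5 HEPES buffer with MgCl₂, EGTA, Brij35, BSA, Na₃VO₄, DTT and 1% DMSO. Compound was preincubated with kinase for 20 min at rt, then ³³P-ATP was added and the reaction ran 2 h at rt. Substrate was histone H1 at 20 μM, except myelin basic protein at 20 μM for CDK7/cyclin H and a peptide at 20 μM for CDK9/cyclin T1. Single dose, in duplicate.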

[9] = biological target: Cyclin-dependent kinase 1/cyclin B1 (Homo sapiens) (UniProt P06493+P14635); test: Inhibition of CDK1/Cyclin B (unknown origin) at 1 uM using histone H1 as substrate preincubated for 20 mins followed by 33P-ATP addition and measured after 2 hrs by filter binding method; assay type: protein-complex assay; how it was run: as §2
Sequence of Cyclin-dependent kinase 1/cyclin B1 (Homo sapiens) (P06493 whole entry, looked up, the tested form may be a part): as the sequence (P06493 whole entry, looked up) above
Sequence of Cyclin-dependent kinase 1/cyclin B1 (Homo sapiens) (P14635 whole entry, looked up, the tested form may be a part): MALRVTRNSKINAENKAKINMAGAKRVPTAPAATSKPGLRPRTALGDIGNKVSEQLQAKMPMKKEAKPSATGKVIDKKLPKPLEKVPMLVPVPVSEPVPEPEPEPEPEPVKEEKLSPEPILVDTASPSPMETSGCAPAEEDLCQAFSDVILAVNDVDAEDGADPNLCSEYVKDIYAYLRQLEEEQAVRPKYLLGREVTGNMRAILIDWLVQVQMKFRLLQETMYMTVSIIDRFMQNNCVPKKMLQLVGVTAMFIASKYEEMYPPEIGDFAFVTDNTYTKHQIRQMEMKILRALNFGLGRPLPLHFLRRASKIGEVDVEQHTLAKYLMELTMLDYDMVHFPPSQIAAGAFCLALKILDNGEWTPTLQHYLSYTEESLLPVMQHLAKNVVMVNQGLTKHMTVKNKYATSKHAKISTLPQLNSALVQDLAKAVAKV

[10] = biological target: CDK2/Cyclin A2 (Homo sapiens) (UniProt P24941+P20248); test: Inhibition of human N-terminal GST-tagged CDK2 (1 to 298 residues)/Cyclin A (174 to 432 residues) expressed in Escherichia coli Turner (DE3) cells assessed as reduction in ADP formation at 1 uM using PKTPKKAKKL as substrate by resorufin dye based fluorescence assay
[11] = biological target: CDK2/Cyclin A1 (Homo sapiens) (UniProt P24941+P78396); test: Inhibition of CDK2/Cyclin A1 (unknown origin) at 1 uM using histone H1 as substrate preincubated for 20 mins followed by 33P-ATP addition and measured after 2 hrs by filter binding method; assay type: protein-complex assay; how it was run: as §2
[12] = biological target: Cyclin-dependent kinase 2/cyclin E1 (Homo sapiens) (UniProt P24864+P24941); test: Inhibition of CDK1/Cyclin E (unknown origin) at 1 uM using histone H1 as substrate preincubated for 20 mins followed by 33P-ATP addition and measured after 2 hrs by filter binding method; assay type: protein-complex assay; how it was run: as §2
[13] = biological target: CDK2/Cyclin O (Homo sapiens) (UniProt P24941+P22674); test: Inhibition of CDK1/Cyclin-O (unknown origin) at 1 uM using histone H1 as substrate preincubated for 20 mins followed by 33P-ATP addition and measured after 2 hrs by filter binding method; assay type: protein-complex assay; how it was run: as §2
[14] = biological target: CDK3/Cyclin E (Homo sapiens) (UniProt P24864+Q00526); test: Inhibition of CDK3/Cyclin E (unknown origin) at 1 uM using histone H1 as substrate preincubated for 20 mins followed by 33P-ATP addition and measured after 2 hrs by filter binding method; assay type: protein-complex assay; how it was run: as §2
Sequence of CDK3/Cyclin E (Homo sapiens) (P24864 whole entry, looked up): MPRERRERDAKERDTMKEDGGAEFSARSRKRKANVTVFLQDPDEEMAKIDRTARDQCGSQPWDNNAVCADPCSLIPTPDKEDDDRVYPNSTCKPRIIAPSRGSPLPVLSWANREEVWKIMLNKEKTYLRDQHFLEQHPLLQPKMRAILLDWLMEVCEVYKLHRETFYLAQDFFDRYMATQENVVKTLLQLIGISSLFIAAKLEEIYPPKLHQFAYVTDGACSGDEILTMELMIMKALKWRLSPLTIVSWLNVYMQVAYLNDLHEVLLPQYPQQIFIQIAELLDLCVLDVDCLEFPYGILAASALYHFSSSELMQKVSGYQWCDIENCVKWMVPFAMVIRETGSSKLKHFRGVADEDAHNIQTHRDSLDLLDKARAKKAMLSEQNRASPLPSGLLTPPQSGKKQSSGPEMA
Sequence of CDK3/Cyclin E (Homo sapiens) (Q00526 whole entry, looked up): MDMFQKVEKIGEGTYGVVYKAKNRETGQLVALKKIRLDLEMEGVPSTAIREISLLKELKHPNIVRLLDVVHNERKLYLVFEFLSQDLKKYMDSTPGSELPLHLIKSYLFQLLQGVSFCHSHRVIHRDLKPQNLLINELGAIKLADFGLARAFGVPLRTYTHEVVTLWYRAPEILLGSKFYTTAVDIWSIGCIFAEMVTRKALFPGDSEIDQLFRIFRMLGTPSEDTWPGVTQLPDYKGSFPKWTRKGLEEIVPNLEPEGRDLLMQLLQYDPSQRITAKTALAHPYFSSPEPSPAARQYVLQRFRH

[15] = biological target: Cyclin-dependent kinase 4/cyclin D1 (Homo sapiens) (UniProt P11802+P24385); test: Inhibition of CDK4/Cyclin D1 (unknown origin) at 1 uM using RB protein as substrate preincubated for 20 mins followed by 33P-ATP addition and measured after 2 hrs by filter binding method; assay type: protein-complex assay
How it was run: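 Radiometric filter-binding assay of CDK4/cyclin D1 using RB protein at 3 μM and ATP at 10 μM in pH 7.5 HEPES buffer with 1% DMSO. Compound was preincubated for 20 min at rt, then ³³P-ATP was added and the reaction ran 2 h at rt, with spotting on P81 paper. Single dose, in duplicate.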

[16] = biological target: Cyclin-dependent kinase 5/CDK5 activator 1 (Homo sapiens) (UniProt Q00535+Q15078); test: Inhibition of CDK5/p25 (unknown origin) at 1 uM using histone H1 as substrate preincubated for 20 mins followed by 33P-ATP addition and measured after 2 hrs by filter binding method; assay type: protein-complex assay; how it was run: as §2
Sequence of Cyclin-dependent kinase 5/CDK5 activator 1 (Homo sapiens) (Q00535 whole entry): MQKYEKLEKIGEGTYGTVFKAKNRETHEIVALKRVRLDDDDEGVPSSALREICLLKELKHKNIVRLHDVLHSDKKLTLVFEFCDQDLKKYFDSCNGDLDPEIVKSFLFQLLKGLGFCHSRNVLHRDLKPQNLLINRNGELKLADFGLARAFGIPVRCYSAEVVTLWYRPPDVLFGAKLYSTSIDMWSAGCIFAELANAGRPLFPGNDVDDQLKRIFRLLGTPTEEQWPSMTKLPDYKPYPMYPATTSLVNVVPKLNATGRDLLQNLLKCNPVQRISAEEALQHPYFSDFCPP
Sequence of Cyclin-dependent kinase 5/CDK5 activator 1 (Homo sapiens) (Q15078 99-307 partner limits assumed): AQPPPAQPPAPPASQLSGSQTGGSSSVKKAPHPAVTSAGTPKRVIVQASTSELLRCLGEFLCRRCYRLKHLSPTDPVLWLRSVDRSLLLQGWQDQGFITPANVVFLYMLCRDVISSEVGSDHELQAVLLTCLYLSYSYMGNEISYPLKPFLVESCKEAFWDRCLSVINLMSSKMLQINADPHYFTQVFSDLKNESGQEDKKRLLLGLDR

[17] = biological target: Cyclin-dependent kinase 7/ cyclin H (Homo sapiens) (UniProt P51946+P50613); test: Inhibition of CDK7/Cyclin H (unknown origin) at 1 uM using myelin basic protein as substrate preincubated for 20 mins followed by 33P-ATP addition and measured after 2 hrs by filter binding method; assay type: protein-complex assay; how it was run: as §2
Homo sapiens = species: Homo sapiens; test: Inhibition of CDK9/Cyclin T1 (unknown origin) at 1 uM using KTFCGTPEYLAPEVRREPRILSEEEQEMFRDFDYIAD as substrate preincubated for 20 mins followed by 33P-ATP addition and measured after 2 hrs by filter binding method; how it was run: as §2
[18] = biological target: CDK6/cyclin D1 (Homo sapiens) (UniProt P24385+Q00534); test: Inhibition of CDK6/Cyclin D1 (unknown origin) at 1 uM using RB protein as substrate preincubated for 20 mins followed by 33P-ATP addition and measured after 2 hrs by filter binding method

Work on `Cc1nn(-c2ccccn2)c2c1C(=O)CC(C)(C)C2Br` (stereo not drawn) yielded an IC50 (CDK2/Cyclin A2) of 2600 nM, an IC50 (CDK2/Cyclin A1) of 134 nM and an IC50 [1] of 27.4 nM. The IC50 (CDK2/Cyclin O) was 108 nM, the Activity (MCF7) was “inactive” and the inhibition [2] was “inactive”. It also gave a Papp A→B at 2 h, 1 µM [3] of 20.1 ×10⁻⁶ cm/s, a Papp B→A at 2 h, 1 µM [4] of 9.52 ×10⁻⁶ cm/s and a Ratio [5] of 0.47. The Drug recovery [6] was 52.4% and the Drug recovery [7] was 49.8%.
In the case of `Cc1nn(-c2ccccn2)c2c1C(=O)CC(C)C2Br` (cis isomer), the inhibition [8] is reported as “inactive”, the inhibition [9] is reported as “inactive” and the inhibition [10] is reported as “inactive”. The inhibition [11] was “inactive”, the inhibition [12] was “inactive” and the inhibition [13] was “inactive”. The inhibition [14] was “inactive”, the inhibition [15] was “inactive” and the inhibition [16] was “inactive”. The inhibition [17] was “inactive”, the inhibition (Homo sapiens) was “inactive” and the inhibition [18] was “inactive”.
